Series [1] relates to Trypanosoma cruzi. The series can be described thus: Antitrypanosomal activity against tdTomato red expressing Trypanosoma cruzi CL amastigotes infected in gamma-irradiated African green monkey Vero cells assessed as inhibition of parasite growth at 10 uM after 72 hrs by fluorescence assay relative to untreated control. The series is classed as functional. To be noted: light or radiation study, read-out: GI.

Series [2] can be described thus: Cytotoxicity against African green monkey Vero cells after 72 hrs by Alamar Blue assay. The series is classed as cell-based. To be noted: chlorocebus sabaeus, read-out: ED50. Summed up: (§1)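 Vero cells treated 72 h at 35 °C, 7% CO2, in quadruplicate wells, with untreated host-cell and DMSO toxicity controls. Alamar Blue was added at 10% of culture volume for 6 h at 35 °C, and absorbance read at 570 and 600 nm. Cytotoxicity was also scored by cell detachment under optical microscopy. Three biological replicates of 4 technical replicates each.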

In series [3] the test system is Trypanosoma cruzi. Description: Antitrypanosomal activity against tdTomato red expressing Trypanosoma cruzi CL amastigotes infected in gamma-irradiated African green monkey Vero cells assessed as inhibition of parasite growth at 1 uM after 72 hrs by fluorescence assay relative to untreated control. The series is classed as functional. Conditions: light or radiation study, read-out: GI.

Series [4] concerns Trypanosoma cruzi. Description: Antitrypanosomal activity against tdTomato red expressing Trypanosoma cruzi CL amastigotes infected in gamma-irradiated African green monkey Vero cells after 72 hrs by fluorescence assay. The series is classed as functional. Conditions: light or radiation study, read-out: ED50 (the source's name). In short, it runs like this:
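Gamma-irradiated (2,000 Rads) Vero cells, 3.4 × 10^4/well in RPMI with 10% FBS, held overnight at 35 °C, 7% CO2. Infected 5 h with 3.4 × 10^5 tdTomato CL trypomastigotes/well, then washed. Compounds were serially diluted 1.56–25 µM in quadruplicate, with benznidazole reference at 0.39–6.25 µM. Fluorescence read 72 h post-infection. ED50 by non-linear regression, mean ± S.D. of 3 biological replicates.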

The subject of series [5] is Vero. The series can be described thus: Cytotoxicity against African green monkey Vero cells at 15 to 20 uM after 72 hrs by Alamar Blue assay. Conditions: chlorocebus sabaeus. It is filed as cell-based. Summed up:
as §1

Series [6] deals with Trypanosoma cruzi. Description: Antitrypanosomal activity against tdTomato red expressing Trypanosoma cruzi CL amastigotes infected in gamma-irradiated African green monkey Vero cells assessed as inhibition of parasite growth at 6 uM after 72 hrs by fluorescence assay relative to untreated control. The series is classed as functional, organism-based.
Series [7] relates to Vero. Description: Cytotoxicity against African green monkey Vero cells at 20 uM after 72 hrs by Alamar Blue assay. The series is classed as cell-based. To be noted: chlorocebus sabaeus. In short, it runs like this:
as §1
For orientation: The colour change of resazurin is a common sign of viable cells or microbes.

Active and inactive are the calls of the source. The rule behind the calls is not given here. Where only a bound is given, the exact number is not on record here.

With `N#C[Se]CCOc1ccccc1Oc1ccccc1`, in the series on Trypanosoma cruzi [1], the inhibition of growth at 10 µM worked out at 33%. The CC50 at 72 h in series [2] is more than 20 µM.
On to `N#CCCOc1ccc(Oc2ccccc2)cc1`, for which the CC50 at 72 h in series [2] is more than 20 µM.
On to `FC(F)(F)[Se]CCOc1cccc(Oc2ccccc2)c1`, for which, in the series on Trypanosoma cruzi [3], the inhibition of growth at 1 µM amounted to 30.9%. The CC50 at 72 h in series [2] was more than 20 µM.
Regarding `FC(F)(F)[Se]CCOc1ccc(Oc2ccccc2)cc1`, in the series on Trypanosoma cruzi [4], the EC50 is more than 1 µM. Also, the inhibition of growth at 1 µM with Trypanosoma cruzi [3] was found to be 6.7%. Moreover, the CC50 at 72 h in series [2] was more than 20 µM.
`COc1ccc(OCC[Se]C#N)cc1`: the Activity entry in the series on Vero [5] is given as “Toxic”. The “growth inhibition (GI)” value in the series with Trypanosoma cruzi [6] was “inactive”.
On to `N#C[Se]CC1Cc2ccc(Oc3ccccc3)cc2O1` (racemic), for which the EC50 in the series with Trypanosoma cruzi [4] came to 0.0939 µM. Besides, the CC50 at 72 h in series [2] is more than 20 µM.
In the case of `FC(F)(F)SCCOc1ccc(Oc2ccccc2)cc1`, the inhibition of growth at 10 µM in the series on Trypanosoma cruzi [1] was 12%. Further, the CC50 at 72 h in series [2] is more than 20 µM.
In the case of `FC(F)(F)SCCOc1cccc(Oc2ccccc2)c1`, in the series on Trypanosoma cruzi [4], the EC50 is more than 10 µM. In addition, the CC50 at 72 h in series [2] is more than 20 µM.
`O=C(Cn1ccnc1[N+](=O)[O-])NCc1ccccc1` [BENZNIDAZOLE]: the CC50 at 72 h in series [2] is more than 10 µM.
As to `N#CSCCOc1ccccc1Oc1ccccc1`, in the series on Trypanosoma cruzi [1], the inhibition of growth at 10 µM was 33%. The CC50 at 72 h in series [2] is more than 20 µM.
Take `N#C[Se]CCOc1ccc([N+](=O)[O-])cc1`: in the series on Vero [5], the Activity entry is given as “Toxic”.
Regarding `N#CCCCOc1ccc(Oc2ccccc2)cc1`, in series [2], the CC50 at 72 h was more than 20 µM.
Take `N#C[Se]CCOc1ccccc1`: in the series on Vero [7], the Activity result is “Toxic”.
